Where a SMILES comes first, the peptide text is derived from it. [ ]: non-standard residue; d: D form. Sar = CNCC(=O)O
What was measured:
Oryctolagus cuniculus = species: Oryctolagus cuniculus; experiment: In vitro myotropic property on the isolated rabbit aorta, expressed as pA2; assay type: functional; details: read-out: pA2 (converted)
Procedure, shortened: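 Aortic rings from male New Zealand white rabbits (2-2.5 kg) equilibrated 1 h, then set at ~1 g passive tension. Paired rings were used: one received cumulative AII, the other AII with the peptide added 5 min before. AII was given at 30-min intervals with Krebs washes. Responses were taken as % of control maximal contraction, and pA2 was derived by Schild analysis.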

Rattus norvegicus [1] = experiment: In vivo activity to antagonize the effect of bolus injection of compound at 30 ug/kg in rat; assay type: functional; details: in the assay text read “angiotensin II at 30 ng/kg” for “compound at 30 ug/kg”
Procedure, shortened: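 Male Sprague-Dawley rats (240-400 g) under Inactin (100 mg/kg ip), ganglion-blocked with mecamylamine 3 mg/kg iv and atropine ip. AII 30 ng/kg iv bolus was given four times at 10-min intervals as baseline. Peptide was infused iv for 20 min, then AII was rechallenged. Endpoint was the smallest infusion dose (µg/kg per min) fully blocking the bolus, with time to ~50% recovery after infusion stopped.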

Rattus norvegicus [2] = experiment: Variation of MAP induced bolus injection of 100 ug/kg of compound during infusion in rat reported as % of control (100) at a dose of 10 ug/kg; assay type: functional
Procedure, shortened: (§1)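 Same ganglion-blocked, Inactin-anaesthetized rat preparation, with MAP recorded via femoral artery catheter. Antagonist was infused iv for 20 min at 10, 30, 60 or 100 µg/kg per min before AII 30 ng/kg iv bolus challenge. After infusion stopped, AII was repeated at 5-10-min intervals for 1 h. The pressor response was expressed as % of control at 5-60 min, mean ± SEM, n = 2-6.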

Rattus norvegicus [3] = experiment: Percentage of pressor response to antagonize the effect of bolus injection of compound at a dose of 30 ug/kg/min in rat; assay type: functional
Rattus norvegicus [4] = experiment: Variation in mean arterial pressure after 5 min of antagonist infusion at a dose of 10 ug/kg
Rattus norvegicus [5] = experiment: Variation in mean arterial pressure after 60 min of antagonist infusion at a dose of 10 ug/kg
Rattus norvegicus [6] = experiment: Variation in mean arterial pressure after 10 min of antagonist infusion at a dose of 10 ug/kg
Rattus norvegicus [7] = experiment: Variation in mean arterial pressure after 20 min of antagonist infusion at a dose of 10 ug/kg
Rattus norvegicus [8] = experiment: Variation in mean arterial pressure after 40 min of antagonist infusion at a dose of 10 ug/kg
Rattus norvegicus [9] = experiment: Percentage of pressor response to antagonize the effect of bolus injection of compound at a dose of 30 ug/kg per min in rat; assay type: functional
Rattus norvegicus [10] = experiment: Variation of MAP induced bolus injection of 60 ug/kg of compound during infusion in rat reported as % of control (100) at a dose of 10 ug/kg; assay type: functional; procedure, shortened: as §1
Rattus norvegicus [11] = experiment: Drinking water response evaluated in conscious rat at a dose of 2500 pmol icv; assay type: functional
Procedure, shortened: (§2)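 Conscious Sprague–Dawley rats given AII 100 pmol icv to induce water drinking. Test peptide was given icv at 500 or 2500 pmol, and the drinking response was recorded.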

Rattus norvegicus [12] = experiment: Drinking water response evaluated in conscious rat at a dose of 500 pmol icv; assay type: functional; procedure, shortened: as §2
Rattus norvegicus [13] = experiment: Variation of MAP induced bolus injection of 30 ng/kg of compound during infusion in rat reported as % of control (100) at a dose of 30 ug/kg; assay type: functional; details: in the assay text read “10 ug/kg” for “30 ug/kg”; procedure, shortened: as §1
Rattus norvegicus [14] = experiment: Variation in mean arterial pressure after 40 min of antagonist infusion at a dose of 30 ug/kg
Rattus norvegicus [15] = species: Rattus norvegicus; experiment: In vitro myotropic property in rat stomach, expressed as pA2; assay type: functional; details: read-out: pA2 (converted)
Rattus norvegicus [16] = experiment: In vivo activity to antagonize the effect of bolus injection of angiotensin II at 30 ng/kg in rat
Rattus norvegicus [17] = species: Rattus norvegicus; experiment: In vitro myotropic property in rat isolated uterus, expressed as pA2; assay type: functional; details: read-out: pA2 (converted)
Rattus norvegicus [18] = experiment: In vivo activity to antagonize the effect of bolus injection of angiotensin II at 30 ng/kg in rat; remark: listed apart in the source
Rattus norvegicus [19] = experiment: Variation in mean arterial pressure after 5 min of antagonist infusion at a dose of 10 ug/kg; remark: listed apart in the source
Rattus norvegicus [20] = experiment: Variation in mean arterial pressure after 60 min of antagonist infusion at a dose of 10 ug/kg; remark: listed apart in the source
Rattus norvegicus [21] = experiment: Variation in mean arterial pressure after 10 min of antagonist infusion at a dose of 10 ug/kg; remark: listed apart in the source
Rattus norvegicus [22] = experiment: Variation in mean arterial pressure after 20 min of antagonist infusion at a dose of 10 ug/kg; remark: listed apart in the source
Rattus norvegicus [23] = experiment: Variation in mean arterial pressure after 40 min of antagonist infusion at a dose of 10 ug/kg; remark: listed apart in the source

CC[C@H](C)[C@H](NC(=O)[C@H](Cc1ccc(O)cc1)NC(=O)[C@@H](NC(=O)[C@H](CCCN=C(N)N)NC(=O)CNC)C(C)C)C(=O)N[C@@H](Cc1c[nH]cn1)C(=O)N(C)C (H-[Sar]RVYIH-NMe2) [listing 1 of 2 here]
Kb (Oryctolagus cuniculus): 89.1 nM

CC[C@H](C)[C@H](NC(=O)[C@H](Cc1ccc(OC)cc1)NC(=O)[C@@H](NC(=O)[C@H](CCCN=C(N)N)NC(=O)CNC)C(C)C)C(=O)N[C@@H](Cc1c[nH]cn1)C(=O)N1CCC[C@H]1C(N)=O [listing 1 of 2 here]
Antagonist activity (Rattus norvegicus [1]): >100 µg/min/kg
Control (Rattus norvegicus [2]): 19%
Agonist activity (Rattus norvegicus [3]): 65%
MAP (Rattus norvegicus [4]): 70%
MAP (Rattus norvegicus [5]): 100%
Pressor response, % of control (Rattus norvegicus [6]): 86%
Pressor response, % of control (Rattus norvegicus [7]): 89%
Pressor response, % of control (Rattus norvegicus [8]): 91%

CC[C@H](C)[C@H](NC(=O)[C@H](Cc1ccc(O)cc1)NC(=O)[C@@H](NC(=O)[C@H](CCCN=C(N)N)NC(=O)CNC)C(C)C)C(=O)N[C@@H](Cc1c[nH]cn1)C(=O)N1CCC[C@H]1C(=O)O [listing 1 of 2 here]
Antagonist activity (Rattus norvegicus [1]): >100 µg/min/kg
Control (Rattus norvegicus [2]): 9%
Agonist activity (Rattus norvegicus [9]): 45%
Pressor response, % of control (Rattus norvegicus [6]): 36%

H-DRVYIH-NH2
Kb (Oryctolagus cuniculus): > 1000 nM

CC[C@H](C)[C@H](NC(=O)[C@H](Cc1ccc(O)cc1)NC(=O)[C@@H](NC(=O)[C@H](CCCN=C(N)N)NC(=O)CNC)C(C)C)C(=O)N[C@@H](Cc1c[nH]cn1)C(=O)N1CCC[C@H]1C(N)=O [listing 1 of 2 here]
Antagonist activity (Rattus norvegicus [1]): 60 µg/min/kg
Control (Rattus norvegicus [10]): 6%
Agonist activity (Rattus norvegicus [3]): 60%
Water intake (Rattus norvegicus [11]): 10.8 ml 20min-1
Water intake (Rattus norvegicus [12]): 10 ml 20min-1

CNCC(=O)N[C@@H](CCCN=C(N)N)C(=O)N[C@H](C(=O)N[C@@H](Cc1ccc(O)cc1)C(=O)N[C@H](C(=O)N[C@@H](Cc1c[nH]cn1)C(=O)N1CCC[C@H]1C(=O)N[C@@H](C)C(=O)O)C(C)C)C(C)C [listing 1 of 2 here]
Antagonist activity (Rattus norvegicus [1]): 10 µg/min/kg
Control (Rattus norvegicus [2]; in the assay text read “30 ng/kg of angiotensin II” for “100 ug/kg of compound”): 0%
Control (Rattus norvegicus [13]): 0%
MAP (Rattus norvegicus [4]): 29%
MAP (Rattus norvegicus [5]): 94%
Pressor response, % of control (Rattus norvegicus [6]): 50%
Pressor response, % of control (Rattus norvegicus [7]): 78%
Pressor response, % of control (Rattus norvegicus [8]): 96%
Pressor response, % of control (Rattus norvegicus [14]): 96%

CC[C@H](C)[C@H](NC(=O)[C@H](Cc1ccc(O)cc1)NC(=O)[C@@H](NC(=O)[C@H](CCCN=C(N)N)NC(=O)CNC)C(C)C)C(=O)N[C@@H](Cc1c[nH]cn1)C(=O)N(C)CC(N)=O (H-[Sar]RVYIH[Sar]-NH2)
Kb (Oryctolagus cuniculus): > 1000 nM

CNCC(=O)N[C@@H](CCCN=C(N)N)C(=O)N[C@H](C(=O)N[C@@H](Cc1ccc(O)cc1)C(=O)N[C@H](C(=O)N[C@@H](Cc1c[nH]cn1)C(=O)N1CCC[C@H]1C(=O)N[C@@H](C)C(=O)O)C(C)C)C(C)C [listing 2 of 2 here]
Kb (Rattus norvegicus [15]): 5.01 nM

CC[C@H](C)[C@H](NC(=O)[C@H](Cc1ccc(O)cc1)NC(=O)[C@@H](NC(=O)[C@H](CCCN=C(N)N)NC(=O)[C@@H](N)CC(=O)O)C(C)C)C(=O)N[C@@H](Cc1c[nH]cn1)C(=O)N(C)CC(N)=O (H-DRVYIH[Sar]-NH2)
Kb (Oryctolagus cuniculus): > 1000 nM

CC[C@H](C)[C@H](NC(=O)[C@H](Cc1ccc(O)cc1)NC(=O)[C@@H](NC(=O)[C@H](CCCN=C(N)N)NC(=O)[C@@H](N)CC(=O)O)C(C)C)C(=O)N[C@@H](Cc1c[nH]cn1)C(=O)N1CCC[C@@H]1C(=O)O
Kb (Oryctolagus cuniculus): > 1000 nM
Water intake (Rattus norvegicus [12]): 6.1 ml 20min-1
Antagonist activity (Rattus norvegicus [16]): >300 µg/min/kg

CC[C@H](C)[C@H](NC(=O)[C@H](Cc1ccc(O)cc1)NC(=O)[C@@H](NC(=O)[C@H](CCCN=C(N)N)NC(=O)CNC)C(C)C)C(=O)N[C@@H](Cc1c[nH]cn1)C(=O)N1CCC[C@H]1C(=O)O [listing 2 of 2 here]
Kb (Oryctolagus cuniculus): 31.6 nM

CC[C@H](C)[C@H](NC(=O)[C@H](Cc1ccc(OC)cc1)NC(=O)[C@@H](NC(=O)[C@H](CCCN=C(N)N)NC(=O)CNC)C(C)C)C(=O)N[C@@H](Cc1c[nH]cn1)C(=O)N1CCC[C@H]1C(=O)N[C@@H](Cc1ccccc1)C(=O)O
Agonist activity (Rattus norvegicus [9]): 60%
Water intake (Rattus norvegicus [12]): 3.1 ml 20min-1
Kb (Rattus norvegicus [17]): 25.1 nM
Antagonist activity (Rattus norvegicus [18]): 30 µg/min/kg

CC[C@H](C)[C@H](NC(=O)[C@H](Cc1ccc(OC)cc1)NC(=O)[C@@H](NC(=O)[C@H](CCCN=C(N)N)NC(=O)CNC)C(C)C)C(=O)N[C@@H](Cc1c[nH]cn1)C(=O)N1CCC[C@H]1C(N)=O [listing 2 of 2 here]
Kb (Oryctolagus cuniculus): 20 nM

CC[C@H](C)[C@H](NC(=O)[C@H](Cc1ccc(O)cc1)NC(=O)[C@@H](NC(=O)[C@H](CCCN=C(N)N)NC(=O)CNC)C(C)C)C(=O)N[C@@H](Cc1c[nH]cn1)C(=O)N(C)C (H-[Sar]RVYIH-NMe2) [listing 2 of 2 here]
Antagonist activity (Rattus norvegicus [1]): 100 µg/min/kg
Control (Rattus norvegicus [2]): 5%
Agonist activity (Rattus norvegicus [9]): 50%
Pressor response, % of control (Rattus norvegicus [19]): 10%
MAP (Rattus norvegicus [20]): 82%
Pressor response, % of control (Rattus norvegicus [21]): 13%
Pressor response, % of control (Rattus norvegicus [22]): 28%
Pressor response, % of control (Rattus norvegicus [23]): 67%

CC[C@H](C)[C@H](NC(=O)[C@H](Cc1ccc(O)cc1)NC(=O)[C@@H](NC(=O)[C@H](CCCN=C(N)N)NC(=O)CNC)C(C)C)C(=O)N[C@@H](Cc1c[nH]cn1)C(=O)NCC(N)=O (H-[Sar]RVYIHG-NH2)
Kb (Oryctolagus cuniculus): > 1000 nM

CC[C@H](C)[C@H](NC(=O)[C@H](Cc1ccc(O)cc1)NC(=O)[C@@H](NC(=O)[C@H](CCCN=C(N)N)NC(=O)CNC)C(C)C)C(=O)N[C@@H](Cc1c[nH]cn1)C(=O)N1CCC[C@H]1C(N)=O [listing 2 of 2 here]
Kb (Oryctolagus cuniculus): 25.1 nM

CC[C@H](C)[C@H](NC(=O)[C@H](Cc1ccc(O)cc1)NC(=O)[C@@H](NC(=O)[C@H](CCCN=C(N)N)NC(=O)CNC)C(C)C)C(=O)N[C@@H](Cc1c[nH]cn1)C(N)=O (H-[Sar]RVYIH-NH2)
Kb (Oryctolagus cuniculus): > 1000 nM
